Assay results from ChEMBL document CHEMBL3124843, “Synthesis, cytostatic, antimicrobial, and anti-HCV activity of 6-substituted 7-(het)aryl-7-deazapurine ribonucleosides” (J Med Chem, 2014).
Activity calls are given as the source filed them. No rule for the calls is given here.

Key:
HL-60 = test: Antiproliferative activity against human HL60 cells after 72 hrs by XTT assay; format: functional, cell-based; conditions: HL-60, 72 h
Method in brief: (§1)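 Antiproliferative test on HL-60 promyelocytic leukemia and HeLa S3 cervical carcinoma cells growing in liquid suspension.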

HCT-116 [1] = test: Cytostatic activity against p53-deficient human HCT116 cells after 72 hrs by MTT assay; format: functional, cell-based; conditions: HCT-116, 72 h
Method in brief: (§2)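 IC50 is the concentration that cuts cell growth by 50%, read by quantitative metabolic MTT staining after a 3-day treatment. The resistant sublines were made by raising the concentration of the cytotoxic drug step by step. CEM-DNR-bulk (daunorubicin-selected) stably overexpresses mrp-1. K562-TAX (paclitaxel-selected) expresses only mdr-1. HCT116p53−/− carries null p53 alleles. BJ and MRC-5 are nonmalignant fibroblasts.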

Candida parapsilosis = test: Antifungal activity against Candida parapsilosis after 48 hrs; format: functional, organism-based
[2] = Cytotoxicity against human HuH7 cells infected with Hepatitis C virus subtype 1b; format: cell-based, Huh-7
[3] = system: Staphylococcus haemolyticus; test: Antibacterial activity against methicillin-resistant Staphylococcus haemolyticus A/16568 after 24 hrs; format: functional, organism-based
[4] = Cytostatic activity against human CEM-DNR-bulk cells after 72 hrs by MTT assay; format: functional, cell-based; method in brief: as §2
K562 [5] = test: Cytostatic activity against paclitaxel-resistant human K562 cells after 72 hrs by MTT assay; format: functional, cell-based; conditions: K562, 72 h; method in brief: as §2
Staphylococcus aureus [6] = test: Antibacterial activity against methicillin-resistant Staphylococcus aureus MRSA 4591 after 24 hrs; format: functional, organism-based
Escherichia coli [7] = test: Antibacterial activity against Escherichia coli CCM 3954 after 24 hrs; format: functional, organism-based
K562 [8] = test: Cytostatic activity against human K562 cells after 72 hrs by MTT assay; format: functional, cell-based; conditions: K562, 72 h; method in brief: as §2
HepG2 = test: Antiproliferative activity against human HepG2 cells after 72 hrs by XTT assay; format: functional, cell-based; conditions: HepG2, 72 h
CCRF-CEM [9] = test: Cell cycle arrest in human CCRF-CEM cells assessed as accumulation at sub-G1 phase at IC50 after 24 hrs by propidium iodide staining-based flow cytometric analysis (reference value: 9.6%); format: functional
CCRF-CEM [10] = test: Cytostatic activity against human CCRF-CEM cells after 72 hrs by MTT assay; format: functional, cell-based; method in brief: as §2
BJ = test: Cytostatic activity against human BJ cells after 72 hrs by MTT assay; format: ADME, cell-based; method in brief: as §2
Candida tropicalis = test: Antifungal activity against Candida tropicalis after 48 hrs; format: functional, organism-based
Pseudomonas aeruginosa [11] = test: Antibacterial activity against Pseudomonas aeruginosa CCM 3955 after 24 hrs; format: functional, organism-based
Hepatitis C virus [12] = test: Antiviral activity against Hepatitis C virus subtype 2a infected in human HuH7 cells; format: functional, organism-based, Hepacivirus hominis; conditions: genotype 2a, Huh-7
MRC5 = test: Cytostatic activity against human MRC5 cells after 72 hrs by MTT assay; format: ADME, cell-based; conditions: MRC5, 72 h; method in brief: as §2
[13] = Cytotoxicity against human HuH7 cells infected with Hepatitis C virus subtype 2a; format: cell-based, Huh-7
Staphylococcus aureus [14] = test: Antibacterial activity against Staphylococcus aureus CCM 3953 after 24 hrs; format: functional, organism-based
CCRF-CEM [15] = test: Inhibition of RNA synthesis in human CCRF-CEM cells assessed as BrU-positive cells at IC50 after 24 hrs by propidium iodide staining-based flow cytometric analysis (reference value: 43.3%); format: functional; parameters: scale not given: the % may be the effect or the level left
Candida albicans = test: Antifungal activity against Candida albicans after 48 hrs; format: functional, organism-based
A549 = test: Cytostatic activity against human A549 cells after 72 hrs by MTT assay; format: functional, cell-based; conditions: A549, 72 h; method in brief: as §2
Enterococcus faecalis = test: Antibacterial activity against Enterococcus faecalis CCM 4224 after 24 hrs; format: functional, organism-based
Pseudomonas aeruginosa [16] = test: Antibacterial activity against multi-resistant Pseudomonas aeruginosa A/16575 after 24 hrs; format: functional, organism-based
CCRF-CEM [17] = test: Mitotic arrest in human CCRF-CEM cells assessed as pH3Ser10-positive cells at IC50 after 24 hrs by propidium iodide staining-based flow cytometric analysis (reference value: 1.4%); format: functional
Escherichia coli [18] = test: Antibacterial activity against multi-resistant Escherichia coli C/16702 after 24 hrs; format: functional, organism-based
Hepatitis C virus [19] = test: Antiviral activity against Hepatitis C virus subtype 1b infected in human HuH7 cells; format: functional, organism-based, Hepacivirus hominis; conditions: genotype 1b, Huh-7
Pichia kudriavzevii = test: Antifungal activity against Candida crusei after 48 hrs; format: functional, organism-based
HCT-116 [20] = test: Cytostatic activity against human HCT116 cells after 72 hrs by MTT assay; format: functional, cell-based; conditions: HCT-116, 72 h; method in brief: as §2
[21] = Antiproliferative activity against human HeLaS3 cells after 72 hrs by XTT assay; format: functional, cell-based; conditions: HeLa S3, 72 h; method in brief: as §1
CCRF-CEM [22] = test: Cell cycle arrest in human CCRF-CEM cells assessed as accumulation at G1 phase at IC50 after 24 hrs by propidium iodide staining-based flow cytometric analysis (reference value: 41%); format: functional

SMILES	IC50 (HL-60) [nM]	IC50 (HCT-116 [1]) [nM]	Activity (Candida parapsilosis)	CC50 [2] [µM]	Activity [3]	IC50 [4] [µM]	IC50 (K562 [5]) [nM]	Activity (Staphylococcus aureus [6])	Activity (Escherichia coli [7])	IC50 (K562 [8]) [nM]	IC50 (HepG2) [nM]	IC50 (CCRF-CEM [10]) [nM]	IC50 (BJ) [µM]	Activity (Candida tropicalis)	Activity (Pseudomonas aeruginosa [11])	EC50 (Hepatitis C virus [12]) [µM]	IC50 (MRC5) [µM]	CC50 [13] [µM]	Activity (Staphylococcus aureus [14])	Activity (CCRF-CEM [15]) [%]	also measured
COc1ncnc2c1c(-c1ccoc1)cn2[C@@H]1O[C@H](CO)[C@@H](O)[C@H]1O	150	130	inactive	> 44	inactive	> 20	2820	inactive	inactive	190	290	110	28.8	inactive	inactive	8.28	29.4	> 44	inactive	0.7	Activity (CCRF-CEM [9]): 8.5%; Activity (Candida albicans): inactive; IC50 (A549): 1160 nM; Activity (Enterococcus faecalis): inactive; Activity (Pseudomonas aeruginosa [16]): inactive; Activity (CCRF-CEM [17]): 1.6%; Activity (Escherichia coli [18]): inactive; EC50 (Hepatitis C virus [19]): 330 nM; Activity (Pichia kudriavzevii): inactive; IC50 (HCT-116 [20]): 110 nM; IC50 [21]: 1790 nM
CN(C)c1ncnc2c1c(-c1ccco1)cn2[C@@H]1O[C@H](CO)[C@@H](O)[C@H]1O	220	320	inactive	> 44	inactive	3.14	1280	inactive	inactive	150	> 15000	2910	> 100	inactive	inactive	1.35	> 100	> 44	inactive	0.4	Activity (Candida albicans): inactive; IC50 (A549): 4600 nM; Activity (Enterococcus faecalis): inactive; Activity (Pseudomonas aeruginosa [16]): inactive; Activity (CCRF-CEM [17]): 1.5%; Activity (Escherichia coli [18]): inactive; EC50 (Hepatitis C virus [19]): 1490 nM; Activity (CCRF-CEM [22]): 31%; Activity (Pichia kudriavzevii): inactive; IC50 (HCT-116 [20]): 250 nM; IC50 [21]: 1190 nM
COc1ncnc2c1c(I)cn2[C@@H]1O[C@H](CO)[C@@H](O)[C@H]1O	2300	> 20000	inactive	> 44	inactive	> 20	14800	inactive	inactive	> 20000	> 20000	1150	91	inactive	inactive	> 44	63	> 44	inactive	0.2	Activity (CCRF-CEM [9]): 6%; Activity (Candida albicans): inactive; IC50 (A549): > 20000 nM; Activity (Enterococcus faecalis): inactive; Activity (Pseudomonas aeruginosa [16]): inactive; Activity (CCRF-CEM [17]): 0.9%; Activity (Escherichia coli [18]): inactive; EC50 (Hepatitis C virus [19]): > 44000 nM; Activity (Pichia kudriavzevii): inactive; IC50 (HCT-116 [20]): > 20000 nM; IC50 [21]: 14300 nM
CSc1ncnc2c1c(-c1ccco1)cn2[C@@H]1O[C@H](CO)[C@@H](O)[C@H]1O	120	10	inactive	38.6	inactive	0.23	210	inactive	inactive	40	220	50	0.26	inactive	inactive	0.05	73.9	> 44	inactive	5	Activity (CCRF-CEM [9]): 7.9%; Activity (Candida albicans): inactive; IC50 (A549): 50 nM; Activity (Enterococcus faecalis): inactive; Activity (Pseudomonas aeruginosa [16]): inactive; Activity (CCRF-CEM [17]): 0.7%; Activity (Escherichia coli [18]): inactive; EC50 (Hepatitis C virus [19]): 70 nM; Activity (Pichia kudriavzevii): inactive; IC50 (HCT-116 [20]): 20 nM; IC50 [21]: 540 nM
CN(C)c1ncnc2c1c(-c1ccsc1)cn2[C@@H]1O[C@H](CO)[C@@H](O)[C@H]1O	1920	> 20000	inactive	> 44	inactive	> 20	> 20000	inactive	inactive	530	> 20000	3480	> 100	inactive	inactive	> 44	> 100	> 44	inactive	0.7	Activity (CCRF-CEM [9]): 6.8%; Activity (Candida albicans): inactive; IC50 (A549): > 20000 nM; Activity (Enterococcus faecalis): inactive; Activity (Pseudomonas aeruginosa [16]): inactive; Activity (CCRF-CEM [17]): 0.7%; Activity (Escherichia coli [18]): inactive; EC50 (Hepatitis C virus [19]): 38400 nM; Activity (Pichia kudriavzevii): inactive; IC50 (HCT-116 [20]): > 20000 nM; IC50 [21]: > 15000 nM
